Measurements from ChEMBL document CHEMBL3421537, “Synthesis and biological evaluation of nitrated 7-, 8-, 9-, and 10-hydroxyindenoisoquinolines as potential dual topoisomerase I (Top1)-tyrosyl-DNA phosphodiesterase I (TDP1) inhibitors” (J Med Chem, 2015).
Calls of active or inactive are those of the source.

Legend:
[1] = test system: MCF7; test: Cytotoxicity against human MCF7 cells; assay type: functional
Outline: (§1)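 NCI-60 screen (NCI-DTP): one-dose prescreen at 10 μM, then five concentrations from 100 μM to 10 nM for compounds passing the cutoff. GI50 (50% growth inhibition) interpolated from the five-dose data. Single determination.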

[2] = Cytotoxicity against human OVCAR3 cells; assay type: functional; settings: OVCAR-3; outline: as §1
[3] = test system: DU-145; test: Cytotoxicity against human DU145 cells; assay type: functional; outline: as §1
[4] = test system: SN12C; test: Cytotoxicity against human SN12C cells; assay type: functional; outline: as §1
[5] = test system: SF-539; test: Cytotoxicity against human SF539 cells; assay type: functional; outline: as §1
[6] = test system: HOP-62; test: Cytotoxicity against human HOP62 cells; assay type: functional; outline: as §1
[7] = Cytotoxicity against human HCT116 cells; assay type: functional; settings: HCT-116; outline: as §1
[8] = biological target: Tyrosyl-DNA phosphodiesterase 1 (Homo sapiens, UniProt Q9NUW8); test: Inhibition of human recombinant TDP1 assessed as hydrolysis of N14Y to N14P after 15 mins by PAGE analysis
[9] = biological target: T1, DNA topoisomerase 1 (Homo sapiens) (UniProt P11387); test: Inhibition of human recombinant Top1 expressed in baculovirus-infected insect Sf9 cells using 3'-[32P]-end-labeled 117 bp DNA as substrate assessed as inhibition of DNA cleavage after 20 mins by PAGE analysis relative to 1 uM camptothecin
T1 sequence (whole entry): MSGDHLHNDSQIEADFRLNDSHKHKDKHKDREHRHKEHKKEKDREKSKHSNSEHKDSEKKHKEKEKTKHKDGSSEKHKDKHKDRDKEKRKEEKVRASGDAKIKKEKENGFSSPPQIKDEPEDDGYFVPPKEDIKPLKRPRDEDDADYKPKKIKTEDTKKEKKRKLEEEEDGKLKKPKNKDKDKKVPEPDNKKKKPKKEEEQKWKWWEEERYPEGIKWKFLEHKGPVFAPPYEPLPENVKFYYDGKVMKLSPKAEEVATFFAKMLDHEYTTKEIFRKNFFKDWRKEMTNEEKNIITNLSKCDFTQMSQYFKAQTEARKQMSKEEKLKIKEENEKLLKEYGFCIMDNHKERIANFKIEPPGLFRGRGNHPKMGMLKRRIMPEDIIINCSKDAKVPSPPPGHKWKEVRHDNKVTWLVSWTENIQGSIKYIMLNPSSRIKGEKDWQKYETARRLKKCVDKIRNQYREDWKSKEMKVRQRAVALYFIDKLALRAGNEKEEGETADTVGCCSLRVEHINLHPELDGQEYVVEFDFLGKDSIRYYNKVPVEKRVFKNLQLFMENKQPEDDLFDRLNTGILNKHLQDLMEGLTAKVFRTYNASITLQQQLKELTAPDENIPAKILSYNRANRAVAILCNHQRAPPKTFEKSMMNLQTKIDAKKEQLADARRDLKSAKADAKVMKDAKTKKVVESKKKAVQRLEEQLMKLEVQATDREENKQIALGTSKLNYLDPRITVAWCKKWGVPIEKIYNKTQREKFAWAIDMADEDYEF
Outline: (§2)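 About 2 nM 3′-[32P]-end-labeled 117-bp DNA (Klenow fill-in with [α32P]dGTP) incubated with recombinant Top1 and compound for 20 min at room temperature. Stopped with 0.5% SDS, run on 20% denaturing PAGE, read by phosphorimager. Cleavage bands scored visually against 1 μM camptothecin on a 0 to +++++ scale.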

[10] = Cytotoxicity against human UACC62 cells; assay type: functional; settings: UACC-62; outline: as §1
[11] = biological target: T1, DNA topoisomerase 1 (Homo sapiens); test: Inhibition of human recombinant Top1 expressed in baculovirus-infected insect Sf9 cells using 3'-[32P]-end-labeled 117 bp DNA as substrate assessed as inhibition of DNA cleavage after 20 mins by PAGE analysis; outline: as §2
[12] = biological target: T1, DNA topoisomerase 1 (Homo sapiens); test: Poisoning activity at human recombinant Top1 expressed in baculovirus-infected insect Sf9 cells using 3'-[32P]-end-labeled 117 bp DNA as substrate assessed as delay in reversal of drug-enzyme-DNA cleavage complex formation at 1 uM measured over 10 mins by PAGE analysis
[13] = biological target: T1, DNA topoisomerase 1 (Homo sapiens); test: Poisoning activity at human recombinant Top1 expressed in baculovirus-infected insect Sf9 cells using 3'-[32P]-end-labeled 117 bp DNA as substrate assessed as trapping of enzyme cleavage complex at 0.005 to 100 uM measured after 20 mins by PAGE analysis; outline: as §2

Sequence of Tyrosyl-DNA phosphodiesterase 1 (Q9NUW8 whole entry): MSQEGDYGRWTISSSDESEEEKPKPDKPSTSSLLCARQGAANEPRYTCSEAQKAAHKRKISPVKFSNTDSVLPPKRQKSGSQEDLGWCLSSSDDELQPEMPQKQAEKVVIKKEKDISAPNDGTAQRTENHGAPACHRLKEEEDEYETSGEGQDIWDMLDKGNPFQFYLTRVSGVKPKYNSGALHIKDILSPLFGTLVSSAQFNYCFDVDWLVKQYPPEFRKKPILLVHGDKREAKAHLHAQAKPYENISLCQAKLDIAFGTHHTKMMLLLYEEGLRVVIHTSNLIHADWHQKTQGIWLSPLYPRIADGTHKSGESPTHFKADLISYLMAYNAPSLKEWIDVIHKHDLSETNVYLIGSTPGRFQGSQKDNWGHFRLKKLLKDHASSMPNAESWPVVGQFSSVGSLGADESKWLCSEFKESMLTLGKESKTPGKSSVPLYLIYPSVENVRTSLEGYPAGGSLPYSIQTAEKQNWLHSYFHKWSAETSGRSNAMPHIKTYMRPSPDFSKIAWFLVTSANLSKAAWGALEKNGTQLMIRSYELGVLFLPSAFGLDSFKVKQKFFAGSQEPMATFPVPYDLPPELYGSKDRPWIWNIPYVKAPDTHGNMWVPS

| SMILES | GI50 [1] [nM] | GI50 [2] [nM] | GI50 [3] [nM] | GI50 [4] [nM] | GI50 [5] [nM] | GI50 [6] [nM] | GI50 [7] [nM] | inhibition [8] | inhibition [9] | GI50 [10] [nM] | IC50 [8] [nM] | inhibition [11] | Activity [12] | Activity [13] |
| --- | --- | --- | --- | --- | --- | --- | --- | --- | --- | --- | --- | --- | --- | --- |
| COc1cc2c(cc1O)-c1c(c3ccc([N+](=O)[O-])cc3c(=O)n1CCCN)C2=O | 170 | 1700 | 430 | 450 | 660 | 470 | 150 | Dose-dependent effect | 50% | 950 |  |  |  |  |
| O=C1c2ccccc2-c2c1c1ccccc1c(=O)n2CCCNCCCNCCCn1c2c(c3ccccc3c1=O)C(=O)c1ccccc1-2 |  |  |  |  |  |  |  | Dose-dependent effect |  |  |  |  |  |  |
| COc1cc2c(cc1O)C(=O)c1c-2n(CCCN2CCOCC2)c(=O)c2cc(OC)c(OC)cc12 |  |  |  |  |  |  |  |  |  |  | > 111000 |  |  |  |
| O=C1c2c(O)cccc2-c2c1c1ccc([N+](=O)[O-])cc1c(=O)n2CCCN1CCOCC1 | 64 | 29000 |  |  | 200 | 12000 | 550 |  | 50% | 390 | > 111000 | Dose-dependent effect |  |  |
| COc1cc2c(cc1O)C(=O)c1c-2n(CCCn2ccnc2)c(=O)c2cc(OC)c(OC)cc12 |  |  |  |  |  |  |  |  |  |  | > 111000 |  |  |  |
| COc1cc2c(cc1O)C(=O)c1c-2n(CCCN2CCOCC2)c(=O)c2cc([N+](=O)[O-])ccc12 | < 10 |  | < 10 | < 10 | < 10 | < 10 | < 10 | Dose-dependent effect | 50% | < 10 | > 111000 |  |  |  |
| O=C1c2ccc(O)cc2-c2c1c1ccc([N+](=O)[O-])cc1c(=O)n2CCCN1CCOCC1 | < 10 | 41 | 34 | 36 | 21 | 25 | 26 |  | Active | 20 | > 111000 | Dose-dependent effect |  |  |
| COc1cc2c(cc1O)-c1c(c3cc(OC)c(OC)cc3c(=O)n1CCCn1ccnc1)C2=O |  |  |  |  |  |  |  |  |  |  | > 111000 |  |  |  |
| CC[C@@]1(O)C(=O)OCc2c1cc1n(c2=O)Cc2cc3ccccc3nc2-1 |  |  |  |  |  |  |  |  |  |  |  |  | inactive |  |
| O=C1c2ccc(O)cc2-c2c1c1ccc([N+](=O)[O-])cc1c(=O)n2CCCn1ccnc1 | < 10 | 23 | < 10 | < 10 | < 10 |  | < 10 |  | 75% | < 10 | > 111000 | Dose-dependent effect |  |  |
| O=C1c2cccc(O)c2-c2c1c1ccc([N+](=O)[O-])cc1c(=O)n2CCCn1ccnc1 |  |  |  |  |  |  |  |  | 75% |  | > 111000 |  |  |  |
| NCCCn1c2c(c3ccc([N+](=O)[O-])cc3c1=O)C(=O)c1cc(O)ccc1-2 | 26 | 220 | 52 | 46 | 30 | 56 | 78 |  | Active | 41 |  |  |  |  |
| NCCCn1c2c(c3ccc([N+](=O)[O-])cc3c1=O)C(=O)c1cccc(O)c1-2 |  |  |  |  |  |  |  |  | 50% |  |  |  |  |  |
| O=C1c2cc(O)ccc2-c2c1c1ccc([N+](=O)[O-])cc1c(=O)n2CCCBr | < 10 | 23 | < 10 | < 10 | < 10 |  | < 10 |  | Active | < 10 |  |  | Active | Active |
| COc1cc2c(cc1O)C(=O)c1c-2n(CCCn2ccnc2)c(=O)c2cc([N+](=O)[O-])ccc12 | < 10 | < 10 | < 10 | < 10 | < 10 | < 10 | < 10 | Dose-dependent effect | 20% | < 10 | > 111000 |  |  |  |
| O=C1c2cc(O)ccc2-c2c1c1ccc([N+](=O)[O-])cc1c(=O)n2CCCn1ccnc1 | < 10 | 19 | < 10 | < 10 | < 10 | < 10 | < 10 |  | 75% | < 10 | > 111000 |  |  |  |
| NCCCn1c2c(c3ccc([N+](=O)[O-])cc3c1=O)C(=O)c1c(O)cccc1-2 | 250 | 2900 | 1200 | 3400 | 1700 | 1900 | 470 |  | 75% | 2500 |  |  |  |  |
| O=C1c2cccc(O)c2-c2c1c1ccc([N+](=O)[O-])cc1c(=O)n2CCCN1CCOCC1 |  |  |  |  |  |  |  |  | 50% |  | > 111000 |  |  |  |
| COc1cc2c(cc1O)-c1c(c3ccc([N+](=O)[O-])cc3c(=O)n1CCCN1CCOCC1)C2=O | 35 | 720 | 110 | 63 | 130 | 79 |  |  | 50% | 39 | > 111000 |  |  |  |
| O=C1c2cc(O)ccc2-c2c1c1ccc([N+](=O)[O-])cc1c(=O)n2CCCN1CCOCC1 | < 10 | < 10 | < 10 | < 10 | < 10 | < 10 | < 10 |  | Active | < 10 | > 111000 |  |  |  |
| COc1cc2c(cc1O)-c1c(c3ccc([N+](=O)[O-])cc3c(=O)n1CCCn1ccnc1)C2=O | 20 | 320 | 51 | 51 | 49 | 85 | 71 |  | 50% |  |  |  |  |  |
| COc1cc2c(cc1O)C(=O)c1c-2n(CCCN)c(=O)c2cc([N+](=O)[O-])ccc12 | < 10 | 27 | < 10 | < 10 | < 10 | < 10 | < 10 | Dose-dependent effect | 50% | < 10 |  |  |  |  |
| O=C1c2c(O)cccc2-c2c1c1ccc([N+](=O)[O-])cc1c(=O)n2CCCn1ccnc1 | 56 | 230 | 130 | 170 | 150 | 81 | 130 |  | 75% | 180 | > 111000 | Dose-dependent effect |  |  |
| NCCCn1c2c(c3ccc([N+](=O)[O-])cc3c1=O)C(=O)c1ccc(O)cc1-2 | 120 | 270 | 350 |  | 210 |  | 220 |  | 75% |  |  |  |  |  |
